Results published in article PMC5270551 (Biochemistry, 2015).
Residue numbers refer to the chain shown, from its start. Names may count otherwise. Like-named read-outs stand apart in the source and are kept apart here. Where a SMILES comes first, the peptide text is derived from it. Bridges are numbered along the chain shown (N, C = ends).

Assays:
E. coli CFT073 = assay: Morphology imaging of Gram-negative bacteria; format: cell-based, Escherichia coli; conditions: 20 μM HD5ox, 1 × 10^8 CFU/mL, mid-log, 1 h 37 °C; R-HD5ox Figure S19
Procedure, shortened: (§1)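 Mid-log bacteria at 1 × 10^8 CFU/mL were exposed to test peptide (20 μM; 40 μM for P. aeruginosa) for 1 h at 37 °C in 10 mM sodium phosphate buffer, pH 7.4, with 1% v/v TSB, then imaged by microscopy for morphology.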

E. coli cyto-GFP = format: cell-based, Escherichia coli
Procedure, shortened: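 An E. coli strain carrying cytoplasmic GFP, in mid-log or stationary phase, was exposed to test peptide across 0–80 μM. Cell length and mean GFP fluorescence intensity (arbitrary units) were taken from fluorescence images, and untreated and treated means were compared by Student's t-test.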

[1] = system: Acinetobacter baumannii 17978; format: cell-based
[2] = cited from earlier work
E. coli ATCC 25922 [3] = assay: Morphology imaging by phase-contrast microscopy and SEM; format: cell-based, Escherichia coli; conditions: for cells elongated (length 5 μm or greater) / cells exhibiting blebs: 1 × 10^8 CFU/mL, mid-log, 1 h 37 °C
[4] = system: Klebsiella pneumoniae 13883; assay: Morphology imaging of Gram-negative bacteria; format: cell-based; conditions: 20 μM peptide, 1 × 10^8 CFU/mL, mid-log, 1 h 37 °C
Procedure, shortened: as §1

E. coli ATCC 25922 [5] = format: cell-based, Escherichia coli; conditions: for log-reduction in CFU/mL: 4 μM peptide
[6] = system: Pseudomonas aeruginosa PAO1; format: cell-based
E. coli K-12 = assay: Morphology imaging of Gram-negative bacteria; format: cell-based, Escherichia coli; conditions: 20 μM peptide, 1 × 10^8 CFU/mL, mid-log, 1 h 37 °C
Procedure, shortened: as §1

CC[C@H](C)[C@@H]1NC(=O)[C@H](CCC(=O)O)NC(=O)[C@@H]2CSSC[C@@H]3NC(=O)[C@H](Cc4ccc(O)cc4)NC(=O)[C@@H](NC(=O)[C@@H](NC(=O)[C@H](C)N)[C@@H](C)O)CSSC[C@@H](C(=O)N[C@@H](CCCNC(=N)N)C(=O)O)NC(=O)[C@H](CSSC[C@H](NC(=O)[C@H](CCCNC(=N)N)NC(=O)CNC(=O)[C@H]([C@@H](C)O)NC(=O)[C@H](CCCNC(=N)N)NC3=O)C(=O)N[C@@H](C)C(=O)N[C@@H]([C@@H](C)O)C(=O)N[C@@H](CCCNC(=N)N)C(=O)N[C@@H](CCC(=O)O)C(=O)N[C@@H](CO)C(=O)N[C@@H](CC(C)C)C(=O)N[C@@H](CO)C(=O)NCC(=O)N[C@@H](C(C)C)C(=O)N2)NC(=O)[C@H](CC(C)C)NC(=O)[C@H](CCCNC(=N)N)NC(=O)[C@H](Cc2ccc(O)cc2)NC(=O)[C@H](CC(C)C)NC(=O)[C@H](CCCNC(=N)N)NC(=O)CNC(=O)[C@H](CO)NC1=O [HD5ox] (H-ATCYCRTGRCATRESLSGVCEISGRLYRLCCR-OH; disulfide 3-31, 5-20, 10-30 (inferred); N-terminus and C-terminus assumed)
bacterial morphology (E. coli CFT073): bleb formation, elongation, and clumping | mean cell length after treatment (E. coli cyto-GFP; mid-log phase, increasing HD5ox (0–80 μM), from 2.8 ± 0.8 μm without peptide): 3.4 ± 1.0 μm | mean GFP fluorescence intensity after treatment (E. coli cyto-GFP; mid-log phase, increasing HD5ox (0–80 μM), from 155 ± 48 units without peptide): 93 ± 47 units | mean cell length after treatment (E. coli cyto-GFP; stationary phase, from 3.0 ± 0.8 μm without peptide): 2.9 ± 0.7 μm | mean GFP fluorescence intensity after treatment (E. coli cyto-GFP; stationary phase, from 112 ± 38 units without peptide): 139 ± 53 units | bacterial morphology ([1]; 20 μM peptide, 1 × 10^8 CFU/mL, mid-log, 1 h 37 °C): bleb formation, elongation, and clumping | HD5ox concentration at which blebs were displayed ([1]; 17978, 1 h): 10 µM | oligomeric form at neutral pH [2]: tetramers | cells elongated (length 5 μm or greater) (E. coli ATCC 25922 [3]; 20 μM peptide, n = 212 cells): 2% | cells exhibiting blebs (E. coli ATCC 25922 [3]; 20 μM peptide, n = 212 cells): ~ 17% | bacterial morphology with NaCl (E. coli ATCC 25922 [3]; 40 μM peptide co-treated with 200 mM NaCl): smooth morphology similar to that of the untreated control | bacterial morphology (phase-contrast) (E. coli ATCC 25922 [3]; 2 and 4 μM peptide, mid-log phase, 1 × 10^6 CFU/mL, standard AMA conditions): formation of large bulges | cells elongated (length 5 μm or greater) (E. coli ATCC 25922 [3]; ≥40 μM peptide, n = 203 cells): ≥ 4% | cells exhibiting blebs (E. coli ATCC 25922 [3]; ≥40 μM peptide, n = 203 cells): ~ 30% | bacterial morphology [4]: bleb formation, elongation, and clumping | log-reduction in CFU/mL (E. coli ATCC 25922 [5]; mid-log phase E. coli): ~ 4 fold log-reduction in CFU/mL | log-reduction in CFU/mL (E. coli ATCC 25922 [5]; stationary phase E. coli): ~ 2 fold log-reduction in CFU/mL | log reduction in CFU/mL (E. coli ATCC 25922 [5]; 40 μM peptide, modified AMA conditions, 1 × 10^8 CFU/mL): ≈ 2 fold log reduction in CFU/mL | antibacterial activity in presence of Zn(II) (E. coli ATCC 25922 [5]; 2:1 Zn(II):HD5ox molar ratio): loss of antibacterial activity | HD5ox activity in presence of divalent cations (E. coli ATCC 25922 [5]; Ca(II), Mg(II) and Zn(II) added): blocked HD5ox activity | lethal dose for 99.99% killing, LD99.99 (E. coli ATCC 25922 [5]; E. coli ATCC 25922, 1 × 10^6 CFU/mL, n = 3 (Figure 9C)): 8 µM | bacterial morphology ([6]; 40 μM peptide, 1 × 10^8 CFU/mL, mid-log, 1 h 37 °C): bleb formation, elongation, and clumping | HD5ox concentration at which blebs were observed (only at this concentration) ([6]; PAO1, 1 h): 40 µM | bacterial morphology (E. coli K-12): bleb formation, elongation, and clumping

B1: HD5-TE: Linear form of human α-defensin 5 (iodoacetamide-capped) (peptide, UniProt Q01523 20-94, looked up)
Defensin alpha 5: ESLQERADEATTQKQSGEDNQDLAISFAGNGLSALRTSGSQARATCYCRTGRCATRESLSGVCEISGRLYRLCCR
modifications: Defensin-5 cysteines carbamidomethylated
log reduction of CFU/mL (E. coli ATCC 25922 [5]; 16 μM peptide): 2 fold log reduction of CFU/mL

B2: R-HD5[R9K]: rhodamine-HD5 conjugate, fluorophore positioned at R9K mutation site (conjugate, UniProt Q01523 20-94, looked up, variant R9K)
Defensin alpha 5: B1 Defensin alpha 5 with R52K
modifications: Defensin-5 rhodamine label at K9
antimicrobial activity against E. coli (in words) (E. coli ATCC 25922 [5]; AMA assay): active against E. coli
